Data from ChEMBL document CHEMBL3272008, “Synthesis and biological actions of 2-substituted quinolizidines” (J Med Chem, 1976).
Calls of active or inactive are those of the source. The rule behind the calls is not given here.

How the values were obtained:
Mus musculus [1] = assay: Depression of spontaneous motor activity in Swiss-Webster mouse at 50 mg/kg, ip by photocell cage test relative to control; type: functional; conditions: route intraperitoneal
In short: (§1)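 Compound was dissolved in minimal 1.5 M NaH2PO4, diluted with water and given ip. Two mice given the same dose went into each of three photocell actophotometer cages 10 min after the rotarod test started. Counts were taken over 15 min, starting 5 min after placement. A factorial design across cages cancelled differences between units. Results were given as % of control, with significance by Student's t test (p < 0.05).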

Mus musculus [2] = assay: Depression of forced motor activity in Swiss-Webster mouse at 12.5 mg/kg, ip after 30 mins by rotarod test relative to control; type: functional; conditions: route intraperitoneal
In short: (§2)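 Mice were dosed ip with vehicle or compound dissolved in a minimum of 1.5 M NaH2PO4 and diluted with water. On the rotarod, speed was 4 rpm for 30 sec, then 6 rpm for 30 sec, then increased every 30 sec up to a maximum of 50 rpm until the fall. Each mouse had four trials, two per day on two consecutive days, spaced 4–6 hr apart. The fourth trial was run 30 min after dosing. The read-out was trial time (sec) as % of control, with significance by Student's t test (p < 0.05).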

Mus musculus [3] = assay: Depression of forced motor activity in Swiss-Webster mouse at 50 mg/kg, ip after 30 mins by rotarod test relative to control; type: functional; conditions: route intraperitoneal; in short: as §2
[4] = Acute toxicity in ip dosed Swiss-Webster mouse administered as single dose after 7 days; type: organism-based; conditions: in vivo
In short: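 Mice given a single ip dose at each of four dose levels; lethality followed over 7 days; LD50 with 95% confidence limits estimated by the method of Weil. Compounds dissolved in minimal 1.5 M NaH2PO4, diluted with water; haloperidol in minimal 50% (w/v) tartaric acid-water.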

Mus musculus [5] = assay: Depression of spontaneous motor activity in Swiss-Webster mouse at 25 mg/kg, ip by photocell cage test relative to control; type: functional; conditions: route intraperitoneal; in short: as §1
Mus musculus [6] = assay: Depression of spontaneous motor activity in ip dosed Swiss-Webster mouse by photocell cage test relative to control; type: functional, organism-based; in short: as §1
Mus musculus [7] = assay: Depression of spontaneous motor activity in Swiss-Webster mouse at 12.5 mg/kg, ip by photocell cage test relative to control; type: functional; conditions: route intraperitoneal; in short: as §1
Mus musculus [8] = assay: Depression of forced motor activity in Swiss-Webster mouse at 25 mg/kg, ip after 30 mins by rotarod test relative to control; type: functional; conditions: route intraperitoneal; in short: as §2
Mus musculus [9] = assay: Depression of spontaneous motor activity in Swiss-Webster mouse at 30 mg/kg, ip by photocell cage test relative to control; type: functional; conditions: route intraperitoneal
In short: (§3)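 Spontaneous activity in three photocell cages: two mice given the same ip dose placed per cage 10 min after rotarod start; 15-min count begun 5 min after placement. Each dose run in factorial design across all three cages to offset unit sensitivity. Counts expressed as % of control; Student's t test, p < 0.05.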

Mus musculus [10] = assay: Depression of forced motor activity in Swiss-Webster mouse at 30 mg/kg, ip after 30 mins by rotarod test relative to control; type: functional; conditions: route intraperitoneal
In short: (§4)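 Rotarod in mice: rod at 4 rpm for 30 sec, 6 rpm next 30 sec, then stepped up every 30 sec (max 50 rpm) until fall. Six mice at a time, four trials (two per day, 4–6 hr apart, two consecutive days); vehicle or compound ip 30 min before fourth trial. Time on rod as % of control; Student's t test, p < 0.05.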

Mus musculus [11] = assay: Depression of spontaneous motor activity in Swiss-Webster mouse at 60 mg/kg, ip by photocell cage test relative to control; type: functional; conditions: route intraperitoneal; in short: as §3
Mus musculus [12] = assay: Depression of forced motor activity in Swiss-Webster mouse at 15 mg/kg, ip after 30 mins by rotarod test relative to control; type: functional; conditions: route intraperitoneal; in short: as §4
Mus musculus [13] = assay: Depression of forced motor activity in Swiss-Webster mouse at 60 mg/kg, ip after 30 mins by rotarod test relative to control; type: functional; conditions: route intraperitoneal; in short: as §4
Mus musculus [14] = assay: Depression of spontaneous motor activity in Swiss-Webster mouse at 15 mg/kg, ip by photocell cage test relative to control; type: functional; conditions: route intraperitoneal; in short: as §3
Rattus norvegicus [15] = assay: Induction of ptosis in Wistar rat at 25 mg/kg, ip after 2 hrs; type: functional, organism-based; parameters: dose 25 mg/kg
In short: (§5)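 Male Wistar rats (175–225 g) were injected ip, with three treated rats and one control per dose. Compounds were in minimal 1.5 M NaH2PO4 diluted with water; the reference drug was in minimal 50% (w/v) tartaric acid-water. Gross behavior was observed. Respiratory rate, heart rate, rectal temperature and pupil size were measured at time points after dosing.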

Rattus norvegicus [16] = assay: Depression of motor activity in Wistar rat at 25 mg/kg, ip; type: functional, organism-based; parameters: dose 25 mg/kg; in short: as §5
Rattus norvegicus [17] = assay: Increase in salivation in Wistar rat at 25 mg/kg, ip after 0.5 to 1 hr; type: functional, organism-based; parameters: dose 25 mg/kg; in short: as §5
Mus musculus [18] = assay: Depression of spontaneous motor activity in Swiss-Webster mouse at 6.25 mg/kg, ip by photocell cage test relative to control; type: functional; conditions: route intraperitoneal; in short: as §1
Rattus norvegicus [19] = assay: Reduction in rectal temperature in Wistar rat at 25 mg/kg, ip relative to control; type: functional; conditions: route intraperitoneal; in short: as §5
Mus musculus [20] = assay: Depression of forced motor activity in Swiss-Webster mouse at 6.25 mg/kg, ip after 30 mins by rotarod test relative to control; type: functional; conditions: route intraperitoneal; in short: as §2
Mus musculus [21] = assay: Acute toxicity in ip dosed Swiss-Webster mouse assessed as intense and prolonged convulsions administered as single dose after 72 hrs; type: organism-based; conditions: in vivo
Rattus norvegicus [22] = assay: Increase in salivation in Wistar rat at 25 mg/kg, ip after 2 hrs; type: functional, organism-based; parameters: dose 25 mg/kg; in short: as §5
Rattus norvegicus [23] = assay: Reduction in respiratory rate in Wistar rat at 25 mg/kg, ip; type: functional, organism-based; parameters: dose 25 mg/kg; in short: as §5
Rattus norvegicus [24] = assay: Induction of ptosis in Wistar rat at 25 mg/kg, ip after 0.5 to 1 hr; type: functional, organism-based; parameters: dose 25 mg/kg; in short: as §5
Mus musculus [25] = assay: Depression of forced motor activity in ip dosed Swiss-Webster mouse after 30 mins by rotarod test relative to control; type: functional, organism-based; in short: as §2
Rattus norvegicus [26] = assay: Reduction in heart rate in Wistar rat at 25 mg/kg, ip; type: functional, organism-based; parameters: dose 25 mg/kg; in short: as §5
Mus musculus [27] = assay: Depression of forced motor activity in Swiss-Webster mouse at 10 mg/kg, ip after 30 mins by rotarod test relative to control; type: functional; conditions: route intraperitoneal; in short: as §4
Rattus norvegicus [28] = organism: Rattus norvegicus; assay: Reduction in respiration rate in Wistar rat; type: functional, organism-based
In short: (§6)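 Male Wistar rats (175–225 g) dosed ip (vehicle dilute NaH2PO4 in water). Gross behaviour observed; respiratory rate, heart rate, rectal temperature and pupil size measured. Three treated rats per dose compared with one control.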

Mus musculus [29] = assay: Depression of spontaneous motor activity in Swiss-Webster mouse at 10 mg/kg, ip by photocell cage test relative to control; type: functional; conditions: route intraperitoneal; in short: as §3
Mus musculus [30] = assay: Depression of forced motor activity in Swiss-Webster mouse at 5 mg/kg, ip after 30 mins by rotarod test relative to control; type: functional; conditions: route intraperitoneal; in short: as §4
Rattus norvegicus [31] = organism: Rattus norvegicus; assay: Increase in heart rate in Wistar rat; type: functional, organism-based; in short: as §6
Mus musculus [32] = assay: Depression of spontaneous motor activity in Swiss-Webster mouse at 5 mg/kg, ip by photocell cage test relative to control; type: functional; conditions: route intraperitoneal; in short: as §3
Rattus norvegicus [33] = assay: Increase in motor activity in Wistar rat at 5 to 30 mg/kg, ip; type: functional, organism-based; in short: as §6

Row | Compound | Activity (Mus musculus [1]) [%] | Activity (Mus musculus [2]) [%] | Activity (Mus musculus [3]) [%] | LD50 at 168 h [4] [mg/kg] | Activity (Mus musculus [5]) [%] | Activity (Mus musculus [6]) | Activity (Mus musculus [7]) [%] | Activity (Mus musculus [8]) [%] | other results
1 | O[C@]1(c2cccc(C(F)(F)F)c2)CCN2CCCCC2C1 (single isomer, unassigned) | 35.4 | 107.2 | 56.6 | 137 | 45.1 | Dose-dependent effect | 70.3 | 98.1 | 
2 | O[C@@]1(c2ccc(C(F)(F)F)cc2)CCN2CCCCC2C1 (single isomer, unassigned) | 45.2 | 99.3 | 83.5 | 130 | 82.7 |  | 49.7 | 92.3 | 
3 | O[C@@]1(c2cccc(Cl)c2)CCN2CCCCC2C1 (single isomer, unassigned) |  |  |  | 180 |  |  |  |  | Activity (Mus musculus [9]): 154.9%; Activity (Mus musculus [10]): 105%; Activity (Mus musculus [11]): 44.3%; Activity (Mus musculus [12]): 96.5%; Activity (Mus musculus [13]): 51.4%; Activity (Mus musculus [14]): 166.7%
4 | O=C(c1ccc(F)cc1)[C@H]1CCN2CCCC[C@@H]2C1 (single isomer, unassigned) |  | 55.5 |  | 86.1 | 10.2 | Dose-dependent effect | 48.5 | 23 | Activity (Rattus norvegicus [15]): inactive; Activity (Rattus norvegicus [16]): Active; Activity (Rattus norvegicus [17]): Active; Activity (Mus musculus [18]): 95.6%; T (Rattus norvegicus [19]): 2.9 °C; Activity (Mus musculus [20]): 65.6%; Activity (Mus musculus [21]): Toxic; Activity (Rattus norvegicus [22]): inactive; Activity (Rattus norvegicus [23]): Active; Activity (Rattus norvegicus [24]): Active; Activity (Mus musculus [25]): Dose-dependent effect; Activity (Rattus norvegicus [26]): Active
5 | O[C@@]1(c2ccc(Cl)cc2)CCN2CCCCC2C1 (single isomer, unassigned) |  |  |  | 67.5 | 22.5 |  |  | 87.6 | Activity (Mus musculus [27]): 101.9%; Activity (Rattus norvegicus [28]): Active; Activity (Mus musculus [29]): 439.6%; Activity (Mus musculus [30]): 105.9%; Activity (Rattus norvegicus [31]): Active; Activity (Mus musculus [32]): 526.8%; Activity (Rattus norvegicus [33]): inactive
